# Measurements: ChEMBL document CHEMBL4513216, “Probing the Open Global Health Chemical Diversity Library for Multistage-Active Starting Points for Next-Generation Antimalarials” (ACS Infect Dis, 2020)
# Test: Toxicity liver stage against HepG2, at 10uM
# Assay type: cell-based
# Set-up: test concentration 10 uM, cell line HepG2-A16-CD81EGFP
# Conditions: human, HepG2-A16-CD81EGFP cells; read-out: INHIBITION
# In short: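 Uninfected HepG2-A16-CD81EGFP cells, 3 × 10^3 per well, 1536-well, plated on prespotted compound at 10 μM final, parasite-free screening media added to match infected plates; puromycin 10 μM positive, DMSO 0.5% negative; run in parallel with 48 h PbLuc assay at 37 °C, 5% CO2; viability by CellTiter-Glo luminescence, normalized to controls.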
row,Compound,cytotoxicity at 10 µM
1,Cc1sc(N)nc1-c1ccc(Cl)cc1,-2.75%
2,COC(=O)N1CCN2C[C@H](CO)[C@@H](c3ccccc3)[C@H]2C1,6.12%
3,CCCc1cc(=O)[nH]c2nnc(SCC(=O)OCC)n12,10.8%
4,O=C(NCC(Cc1cccc(F)c1)n1cccc1)C1CC1 (centres undefined),1.22%
5,CSCC(C)(O)CNC(=O)Nc1cc(C)cc(C)c1 (centres undefined),-3.24%
6,O=C(c1nnn(-c2ccccc2)n1)N(CCO)CCO,-1.48%
7,c1ccc(COC[C@@]23CCC[C@@H]2CN(Cc2ccccn2)C3)nc1,1.39%
8,CC(=O)N1CCCC2(CN(Cc3ccncc3)CCO2)C1 (centres undefined),7.22%
9,Cn1cc(C(=O)N[C@H]2CN(S(C)(=O)=O)[C@@H]3CCCO[C@H]23)cn1,-16%
10,c1nc(N2CCOCC2)nc2c1COCC21CCN(CC2CC2)C1 (centres undefined),9.69%
11,CCOc1ccc(CNCCCn2ccnc2)cc1OC,-4.78%
12,NC(=O)c1ccc2c(c1)nc1n2CCN(Cc2ccco2)C1,-11.3%
13,Cc1nn(CCC(=O)NC2CCS(=O)(=O)C2)c(C)c1Br (centres undefined),0.549%
14,O=C(NCCCN1CCOCC1)c1ccn(COc2ccccc2)n1,5.5%
15,CCOc1ccc(N2CCCN=C2NC(=O)c2ccc(OC)cc2)cc1,6.03%
16,CCn1cc(CNc2ccc(F)c(F)c2)cn1,-0.0638%
17,CN1CCN(c2ncccn2)CC1C(N)=O (centres undefined),15.4%
18,CC(C)Nc1n[nH]c2nc(C3CCN(C(=O)c4ccccn4)C3)ccc12 (centres undefined),17%
19,CN1CCCC(Cc2nccnc2Cl)CC1 (centres undefined),0.368%
20,CC(C)N1CCC(c2cccc(C(=O)N(C)C)n2)CC1,9.23%
21,Cc1cccc(CC2CCCN(C(=O)Cc3csc(C)n3)C2)n1 (centres undefined),-26.5%
22,Cc1cc(C)nc(C2CCN(C(=O)c3cnco3)C2)n1 (centres undefined),-4.22%
23,CCc1cc(C(F)(F)F)c2c(C3CCCN(C(=O)COC)C3)noc2n1 (centres undefined),-17.6%

row,Compound,cytotoxicity at 10 µM
1,NC(=O)C1(c2cnccn2)CCCN1Cc1ccc(Cl)cc1 (centres undefined),-0.085%
2,CNC(=O)CCc1cc(C)nc(C2CCCN2)n1 (centres undefined),1.77%
3,CCC(O)(CNCc1ccncc1)c1ccc(Br)cc1 (centres undefined),-8.64%
4,CC(C)c1nnc(CN2CCCc3ccc(S(N)(=O)=O)cc32)o1,-1.08%
5,CN(CC(=O)NCC1CCCCC1)S(=O)(=O)c1cccnc1,3.82%
6,CCOCCC(=O)NC(Cc1ccc(C)cc1)c1ccccn1 (centres undefined),-1.55%
7,Cc1ccc(CNC(=O)N2CCN(S(C)(=O)=O)CC2)n1C,2.22%
8,COC(=O)c1cc(NCC(=O)NC(N)=O)cc(C(F)(F)F)c1,-1.06%
9,CCC(C)(CC(=O)OC)NC(=O)c1cccc(F)c1F (centres undefined),-4.13%
10,CCc1nc(CN2CCCC(N(C)CCn3cncn3)C2)no1 (centres undefined),-6.5%
11,O=C(NCc1ccccc1CN1CCCCC1)Nc1nncs1,0.513%
12,COc1cc(NC(=O)N(C)Cc2ccc(Br)o2)ncn1,-4.12%
13,CC(C)n1c(C2CCCN(CC(N)=O)C2)nc2ccccc21 (centres undefined),-7.68%
14,CC(CO)NC(=O)Nc1ccc(COC2CCCC2)cc1 (centres undefined),-7.41%
15,CC1CCN(CCNC(=O)C2CCN(C(=O)C3CC3)CC2)CC1,6.86%
16,COc1cc(NC(=O)c2ccc(C)cc2C)c(C(=O)N(C)C)cc1OC,-0.414%
17,CSCC(CCO)NC(=O)Nc1ccc(C)cc1C (centres undefined),1.82%
18,Cc1noc(Cl)c1CC(=O)N1CCCC1Cn1cccn1 (centres undefined),-9.76%
19,COc1ccnc(NC(=O)c2ccsc2)c1,-0.747%
20,O=C(c1cnccn1)N1CCN(c2ccnc3ccsc23)CC1,12.6%
21,Cc1cccc(C)c1OCCNC(=O)C[S+]([O-])C1CCCC1 (centres undefined),-136%
22,CC(=O)N(c1ccc(F)cc1)c1nc(CN2CCCC2C(C)C)cs1 (centres undefined),-12.2%
23,CC(C)c1nc(/C=C/c2ccc(O)c(Cl)c2)ncc1C(=O)O,-1.7%

row,Compound,cytotoxicity at 10 µM
1,CNS(=O)(=O)CC(=O)NC(C)Cc1cccc(Cl)c1 (centres undefined),-8.15%
2,O=C1CCCN1c1cccc(CNCc2nc(-c3ccco3)no2)c1,0.379%
3,COc1ccc(CCn2cnc(C#N)n2)cc1,0.866%
4,CC(O)CN1CCC(CN(C)Cc2cccc(C#N)c2)CC1 (centres undefined),-1.3%
5,CNS(=O)(=O)c1csc(C(=O)N(C)Cc2ccccc2C)c1,6.78%
6,CN(CCS(=O)(=O)c1cc(Cl)ccc1Cl)CC(=O)Nc1ccc(F)cc1,8.9%
7,CC(CC1CC1)NCCCN1CCCN(C)CC1 (centres undefined),31.7%
8,Cc1ccc(S(C)(=O)=O)cc1C(=O)NS(C)(=O)=O,-11.4%
9,O=C(Cn1cc(-c2ccccc2)cn1)N1CCNC1=O,6.74%
10,O=C1C(Nc2ccc3nccnc3n2)CCN1c1ccccc1F (centres undefined),-10%
11,O=C1CC(Nc2ccc3nccnc3n2)CN1c1ccccc1 (centres undefined),-7.76%
12,CC(C)(C)c1ncc(CNCC2CCCn3ccnc32)s1 (centres undefined),-6.76%
13,CCc1nc(NS(=O)(=O)c2cc(C)ccc2F)no1,-4.71%
14,CC(=O)c1cccc(OCCCC(=O)N(C)CCc2ccncc2)c1,-11.7%
15,Cc1nc(C)n(CC2CCCCN2CCS(C)(=O)=O)n1 (centres undefined),-10.9%
16,CC(C)CNC(=O)NC(=O)CNc1ccccc1SCC(C)C#N (centres undefined),-8.05%
17,NS(=O)(=O)CCNC(=O)C1(c2ccc(Br)cc2)CC1,-4.69%
18,NC(=O)c1cc(NC(=O)N2CCCCCC2)ccc1F,0.692%
19,COc1cc(-c2cc(OC)c(OC)c(OC)c2)ncn1,-2.31%
20,CC(C)Nc1nc2c(s1)C(=O)CN(C(=O)NCCc1ccccc1)C2,-5.55%
21,Cc1ccc([C@@H]2CN(C(=O)c3cc(C)no3)C[C@H]2NC(=O)C2CC2)cc1,-1.82%
22,CCS(=O)(=O)c1ncc(CN(C)C)n1Cc1ccccc1,1.73%
23,CCn1ccnc1CN1CCCn2nc(CNC(=O)C3CCC3)cc2C1,-7.79%

row,Compound,cytotoxicity at 10 µM
1,COCc1cn(CC2CCN(Cc3nc(C)c[nH]3)CC2)nn1,0.622%
2,CCCc1cc(NCCCC2CCOC2)n2nccc2n1 (centres undefined),-0.247%
3,CCc1nnc(CN(C)Cc2nc(-c3ccccc3Cl)oc2C)o1,-7.43%
4,CC(C)N1CCCC2(CCN(c3nccc(C(F)(F)F)n3)C2)C1=O (centres undefined),11.4%
5,O=C(CCCN1CCCCC1)N1CCC(c2nnc[nH]2)CC1,-7.92%
6,COCCN(Cc1cccs1)C(=O)c1ccc(=O)n(C)c1,-4.78%
7,COc1ccc2[nH]c(CNc3cc(C4CCNCC4)nc(C)n3)cc2c1,-13.4%
8,Cc1[nH]c2c(F)cccc2c1CC(=O)NCc1csc(N(C)C)n1,-1.43%
9,COc1cccc(CNC2CCSC2)c1OC (centres undefined),2.25%
10,Cn1ccnc1SCCNc1cc(N2CCOCC2)ncn1,4.91%
11,CCn1nc(C)c(CCNC(=O)C2CCCN(C(N)=O)C2)c1C (centres undefined),-11.2%
12,CN(Cc1n[nH]c2c1CCC2)C(=O)c1cc(-c2cccn2C)n[nH]1,5.12%
13,CCOc1ccccc1OCCN(C)Cc1ncnn1CC,10.2%
14,Cc1ccc(Cl)c(CN2CCC(c3nccn3C(C)C)CC2)c1F,4.8%
15,CNS(=O)(=O)c1ccc(C)c(C(=O)NCCNc2ncccn2)c1,-1.87%
16,COc1c(CNCCC(=O)NC2CCCCC2)c(C(C)C)nn1C,-10.4%
17,COc1cc(NC(=O)CCn2nc(-c3cccs3)oc2=O)cc(OC)c1,2.9%
18,COc1ncccc1CNC(=O)c1cnc(C)cn1,-4.69%
19,O=C(Cc1c(F)cccc1Cl)N1CCC(Nc2cccnn2)CC1,-4.92%
20,Cc1noc(CCCC(=O)NCC2CCS(=O)(=O)C2)n1 (centres undefined),-16.4%
21,CN(C)c1cc(CNC(=O)c2ccc(F)cc2)ccn1,-22.9%
22,OCC1CCCN1c1cc(NCc2cccnc2)ncn1 (centres undefined),-16.6%
23,Cc1ncsc1CNC(=O)N(CCCO)C1CCc2ccccc21 (centres undefined),-9.99%

row,Compound,cytotoxicity at 10 µM
1,Cn1nc2c(cc1=O)CN(CCN1CCCC1=O)CC2,-31.1%
2,COc1cccc(C(=O)N2CCCCC2c2nccs2)c1OC (centres undefined),-14.4%
3,CC(C)Oc1ncccc1CNC(=O)c1ccc(=O)[nH]n1,-23.8%
4,CN(C)c1cc(C(=O)N2CCCCC2CNS(C)(=O)=O)ccn1 (centres undefined),-16%
5,Cc1nc(C)n(CC2CCCN(CCC(=O)NC3CCCC3)C2)n1 (centres undefined),-6.73%
6,O=C(CN(Cc1ccco1)C1CC1)N1CCCCCC1,-3.26%
7,COc1cc2ccccc2cc1C(=O)N1CCCC(c2nncn2C)C1 (centres undefined),-6.9%
8,Cn1cnnc1C1CCCN(C(=O)c2cc3ccccc3[nH]2)C1 (centres undefined),-7.88%
9,CCc1ccc(S(=O)(=O)Nc2c(C)cccc2C(=O)O)s1,-15.9%
10,CC(C)c1noc(CCCC(=O)NC2CCS(=O)(=O)C2)n1 (centres undefined),4.67%
11,CC(C)c1nnc2n1CCN(C(=O)c1ccc3cc[nH]c3c1)C2,4.02%
12,O=C(c1ccccc1-n1cccn1)N1CCCN(c2cccnn2)CC1,7.03%
13,c1cncc(CO[C@H]2CC[C@H]3[C@@H]2OCCN3C2CCOCC2)c1,-14.4%
14,Cc1noc([C@@H]2C[C@H]3CN(CC4CCOCC4)C[C@H]3O2)n1,-137%
15,CNC(=O)C1Cn2ccnc2C2(CCN(C(=O)c3ccoc3C)CC2)O1 (centres undefined),-157%
16,CN1CCN(Cc2cccnc2)C2(CCN(c3ncc(F)cn3)C2)C1=O (centres undefined),-6.49%
17,Cc1cccc(CN2C[C@@H]3OCCN(S(=O)(=O)N(C)C)[C@@H]3C2)c1,-12.4%
18,CCOCC1CN(c2ccncn2)Cc2cnn(CC3CC3)c21 (centres undefined),6.38%
19,CC(=O)N1C[C@@H]2CN(Cc3cccnc3)CCO[C@@H]2C1,-0.271%
20,Cc1ccc(N2CCCC3(COCCN(c4nccs4)C3)C2)nn1 (centres undefined),-1.05%
21,O=C1NC2(CCN(C(=O)c3ccccc3)CC2)CC1c1cccnc1 (centres undefined),-10.9%
22,CS(=O)(=O)N1C[C@H]2CC[C@@H](C1)N(C(=O)Cn1ccc3ccccc31)C2,-1.38%
